What was measured:
[1] = Cytotoxicity against human H1299 cells after 72 hrs using resazurin dye by microtiter plate fluorimeter analysis; type: functional; settings: NCI-H1299, 72 h
MDA-MB-231 = assay: Cytotoxicity against human MDA-MB-231 cells after 72 hrs using resazurin dye by microtiter plate fluorimeter analysis; type: functional; settings: MDA-MB-231, 72 h
HCT-116 = assay: Cytotoxicity against human HCT116 cells after 72 hrs using resazurin dye by microtiter plate fluorimeter analysis; type: functional; settings: HCT-116, 72 h
K562 = assay: Cytotoxicity against human K562 cells after 72 hrs using resazurin dye by microtiter plate fluorimeter analysis; type: functional; settings: K562, 72 h
[2] = Inhibition of sheep brain tubulin polymerization using DAPI by fluorescence assay; parameters: species or system Ovis aries
Method in brief: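 Tubulin purified by two assembly–disassembly cycles, in 0.1 M MES, 0.5 mM MgCl2, 1 mM EGTA, 1 mM GTP, pH 6.6 (about 2-3 mg/mL). Assembly followed by DAPI fluorescence at 37°C.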

Structure (SMILES) | GI50 [1] [nM] | GI50 (MDA-MB-231) [nM] | GI50 (HCT-116) [nM] | GI50 (K562) [nM] | IC50 [2] [nM]
COc1ccc(/C=C\c2cc(OC)c(OC)c(OC)c2)cc1O [COMBRETASTATIN A4] | 5 | 3 | 2 | 4 | 
C=C(c1ccc(OC)c(O)c1)c1cc(OC)c(OC)c(OC)c1 | 3 | 4 | 3 | 5 | 2200

From ChEMBL document CHEMBL2021895 (Eur J Med Chem, 2012)
